≈ marks a conversion by molar mass, not a printed value.
How the values were obtained:
[1] = Inhibition of bocillin FL binding to Pseudomonas aeruginosa PAO1 penicillin-binding protein 1a
Method in brief: (§1)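 P. aeruginosa PAO1 PBPs were isolated and competed with 10 drug concentrations from 0.06 μg/ml to 32 μg/ml before Bocillin FL labeling. Bands were detected by fluorescence imaging. IC50 was taken as 50% inhibition of Bocillin FL binding versus the no-drug sample.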

[2] = Inhibition of bocillin FL binding to Escherichia coli MC4100 penicillin-binding protein 6
Method in brief: (§2)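 Isolated E. coli MC4100 PBPs were competed with 10 drug concentrations from 0.016 μg/ml to 8 μg/ml, then labeled with Bocillin FL. Fluorescent PBP bands were imaged. IC50 is the concentration giving 50% inhibition of Bocillin FL binding to each PBP relative to a no-drug control.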

[3] = Inhibition of bocillin FL binding to Escherichia coli MC4100 penicillin-binding protein 5; method in brief: as §2
[4] = Inhibition of bocillin FL binding to Escherichia coli MC4100 penicillin-binding protein 4; method in brief: as §2
[5] = Inhibition of bocillin FL binding to Escherichia coli MC4100 penicillin-binding protein 3; method in brief: as §2
[6] = target: T1, Cell shape peptidoglycan synthetase penicillin-binding protein 2 (Escherichia coli, UniProt Q2TL65); experiment: Inhibition of bocillin FL binding to Escherichia coli MC4100 penicillin-binding protein 2
T1 sequence (Q2TL65 whole entry): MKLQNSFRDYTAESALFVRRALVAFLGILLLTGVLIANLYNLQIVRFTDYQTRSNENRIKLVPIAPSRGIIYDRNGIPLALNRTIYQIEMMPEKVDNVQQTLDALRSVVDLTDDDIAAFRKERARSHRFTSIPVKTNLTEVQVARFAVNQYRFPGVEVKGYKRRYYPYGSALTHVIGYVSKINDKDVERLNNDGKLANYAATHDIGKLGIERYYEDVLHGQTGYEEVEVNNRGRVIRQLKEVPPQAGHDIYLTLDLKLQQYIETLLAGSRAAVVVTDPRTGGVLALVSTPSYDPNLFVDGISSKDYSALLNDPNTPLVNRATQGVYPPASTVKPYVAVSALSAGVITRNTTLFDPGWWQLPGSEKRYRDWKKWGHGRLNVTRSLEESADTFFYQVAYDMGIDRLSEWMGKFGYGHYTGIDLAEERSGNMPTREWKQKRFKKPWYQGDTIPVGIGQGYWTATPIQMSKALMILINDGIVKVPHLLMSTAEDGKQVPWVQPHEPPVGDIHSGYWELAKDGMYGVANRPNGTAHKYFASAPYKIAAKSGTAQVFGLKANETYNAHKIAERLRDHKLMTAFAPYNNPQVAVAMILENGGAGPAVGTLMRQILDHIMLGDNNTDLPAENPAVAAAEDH
Method in brief: (§3)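 Isolated E. coli MC4100 PBPs; competition with drug at 10 concentrations, 0.016 μg/ml to 8 μg/ml, then Bocillin FL labeling. Gel bands visualized by imaging. IC50 is the concentration giving 50% inhibition of Bocillin FL binding relative to a no-drug control.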

[7] = Inhibition of bocillin FL binding to Escherichia coli MC4100 penicillin-binding protein 1b; method in brief: as §2
[8] = Inhibition of bocillin FL binding to Escherichia coli MC4100 penicillin-binding protein 1a; method in brief: as §3
[9] = target: T2, Penicillin-binding protein 2 (Pseudomonas aeruginosa, UniProt Q9X6V3); experiment: Inhibition of bocillin FL binding to Pseudomonas aeruginosa PAO1 penicillin-binding protein 2
T2 sequence (Q9X6V3 whole entry): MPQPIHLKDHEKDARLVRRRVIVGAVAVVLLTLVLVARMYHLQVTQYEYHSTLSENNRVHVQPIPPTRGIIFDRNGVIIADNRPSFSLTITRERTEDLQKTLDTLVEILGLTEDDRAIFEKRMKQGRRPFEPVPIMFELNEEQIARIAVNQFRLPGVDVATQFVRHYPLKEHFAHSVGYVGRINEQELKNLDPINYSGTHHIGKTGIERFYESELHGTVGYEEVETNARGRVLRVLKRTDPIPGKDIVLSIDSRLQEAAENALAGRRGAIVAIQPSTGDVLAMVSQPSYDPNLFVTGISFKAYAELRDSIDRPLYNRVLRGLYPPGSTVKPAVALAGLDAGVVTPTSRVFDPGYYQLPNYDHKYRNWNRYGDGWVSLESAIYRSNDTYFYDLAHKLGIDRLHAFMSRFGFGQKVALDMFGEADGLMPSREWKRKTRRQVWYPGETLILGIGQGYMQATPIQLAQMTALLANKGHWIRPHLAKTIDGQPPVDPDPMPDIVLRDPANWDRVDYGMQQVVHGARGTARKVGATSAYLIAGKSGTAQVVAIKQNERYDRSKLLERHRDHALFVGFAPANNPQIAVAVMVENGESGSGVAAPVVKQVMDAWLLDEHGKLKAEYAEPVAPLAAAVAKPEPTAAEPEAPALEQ
Method in brief: (§4)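 Isolated P. aeruginosa PAO1 PBPs; drug added at 10 concentrations, 0.06 μg/ml to 32 μg/ml, before Bocillin FL labeling. Labeled PBPs imaged. IC50 is the drug level cutting Bocillin FL binding by 50% versus a no-drug sample.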

[10] = target: Penicillin-binding protein 3 (Pseudomonas aeruginosa, UniProt Q51504); experiment: Inhibition of bocillin FL binding to Pseudomonas aeruginosa PAO1 penicillin-binding protein 3; method in brief: as §4
Chain of Penicillin-binding protein 3 (Q51504 whole entry): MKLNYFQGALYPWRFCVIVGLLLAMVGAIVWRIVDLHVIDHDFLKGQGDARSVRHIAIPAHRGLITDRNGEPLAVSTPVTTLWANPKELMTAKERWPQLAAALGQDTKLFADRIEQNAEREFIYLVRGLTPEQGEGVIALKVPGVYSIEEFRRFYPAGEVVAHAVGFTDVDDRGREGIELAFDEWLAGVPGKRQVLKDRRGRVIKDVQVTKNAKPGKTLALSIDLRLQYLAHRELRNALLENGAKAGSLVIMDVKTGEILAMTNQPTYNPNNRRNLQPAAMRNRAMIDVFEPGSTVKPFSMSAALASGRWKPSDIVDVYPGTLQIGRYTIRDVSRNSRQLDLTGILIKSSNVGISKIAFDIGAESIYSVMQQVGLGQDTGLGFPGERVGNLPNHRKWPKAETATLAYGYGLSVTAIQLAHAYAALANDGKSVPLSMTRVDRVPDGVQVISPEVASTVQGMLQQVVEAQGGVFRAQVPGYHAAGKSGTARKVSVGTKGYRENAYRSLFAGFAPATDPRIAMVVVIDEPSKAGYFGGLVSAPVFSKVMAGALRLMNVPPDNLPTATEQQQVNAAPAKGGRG

[11] = Inhibition of bocillin FL binding to Pseudomonas aeruginosa PAO1 penicillin-binding protein 4; method in brief: as §1
[12] = Inhibition of bocillin FL binding to Pseudomonas aeruginosa PAO1 penicillin-binding protein 5/6; method in brief: as §4
[13] = target: T3, Penicillin-binding protein 1B (Pseudomonas aeruginosa, UniProt Q9X6W0); experiment: Inhibition of bocillin FL binding to Pseudomonas aeruginosa PAO1 penicillin-binding protein 1b; method in brief: as §4
T3 sequence (Q9X6W0 whole entry): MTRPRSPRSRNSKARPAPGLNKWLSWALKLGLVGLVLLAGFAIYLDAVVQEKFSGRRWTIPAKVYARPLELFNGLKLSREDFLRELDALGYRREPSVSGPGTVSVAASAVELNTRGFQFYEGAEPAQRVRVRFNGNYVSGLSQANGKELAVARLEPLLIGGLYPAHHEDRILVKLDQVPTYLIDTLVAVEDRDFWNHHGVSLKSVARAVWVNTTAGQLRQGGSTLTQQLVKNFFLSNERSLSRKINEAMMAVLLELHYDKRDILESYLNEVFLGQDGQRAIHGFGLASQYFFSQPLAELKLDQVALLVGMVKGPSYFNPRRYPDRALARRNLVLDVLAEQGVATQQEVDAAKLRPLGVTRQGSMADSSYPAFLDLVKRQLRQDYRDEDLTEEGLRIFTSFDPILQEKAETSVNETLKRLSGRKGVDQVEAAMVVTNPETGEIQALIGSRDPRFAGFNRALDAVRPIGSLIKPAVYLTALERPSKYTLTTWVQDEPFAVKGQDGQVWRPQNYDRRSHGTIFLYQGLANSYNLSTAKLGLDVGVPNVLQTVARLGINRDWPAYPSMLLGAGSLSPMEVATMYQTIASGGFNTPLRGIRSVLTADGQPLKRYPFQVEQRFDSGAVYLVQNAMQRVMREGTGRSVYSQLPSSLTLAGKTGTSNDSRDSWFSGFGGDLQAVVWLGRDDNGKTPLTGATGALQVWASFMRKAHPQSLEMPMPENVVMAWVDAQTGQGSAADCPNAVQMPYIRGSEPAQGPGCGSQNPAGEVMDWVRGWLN

Compound	IC50 [1] [µg/mL]	IC50 [2] [µg/mL]	IC50 [3] [µg/mL]	IC50 [4] [µg/mL]	IC50 [5] [µg/mL]	IC50 [6] [nM]	IC50 [7] [µg/mL]	IC50 [8] [µg/mL]	IC50 [9] [nM]	IC50 [10] [nM]	IC50 [11] [µg/mL]	IC50 [12] [µg/mL]	IC50 [13] [nM]
CO/N=C(\C(=O)N[C@@H]1C(=O)N2C(C(=O)[O-])=C(C[N+]3(C)CCCC3)CS[C@H]12)c1csc(N)n1	0.1 (≈ 0.208 µM)	> 4	> 4	> 4	0.1 (≈ 0.208 µM)	1250	3.7 (≈ 7.7 µM)	2 (≈ 4.16 µM)	16600	208	0.3 (≈ 0.624 µM)	> 32	
C[C@H]1[C@H](NC(=O)/C(=N\OC(C)(C)C(=O)O)c2csc(N)n2)C(=O)N1S(=O)(=O)O (stereo in doubt) [AZTREONAM]	2 (≈ 4.59 µM)	> 8	> 8	> 8	0.03 (≈ 0.0689 µM)	> 18400	> 8	> 8	36700	68.9	16 (≈ 36.7 µM)	> 16	
C[C@@H](O)[C@H]1C(=O)N2C(C(=O)O)=C(SCCNC=N)C[C@H]12 [IMIPENEM ANHYDROUS]	0.5 (≈ 1.67 µM)	0.1 (≈ 0.334 µM)	0.5 (≈ 1.67 µM)	0.01 (≈ 0.0334 µM)	8 (≈ 26.7 µM)	33.4	0.5 (≈ 1.67 µM)	0.5 (≈ 1.67 µM)	334	334	0.01 (≈ 0.0334 µM)	2 (≈ 6.68 µM)	1670

Source: ChEMBL document CHEMBL1157359, “Binding of ceftobiprole and comparators to the penicillin-binding proteins of Escherichia coli, Pseudomonas aeruginosa, Staphylococcus aureus, and Streptococcus pneumoniae” (Antimicrob Agents Chemother, 2007)
